Laboratory results taken from ChEMBL document CHEMBL3397044, “Discovery and in vitro and in vivo profiles of N-ethyl-N-[2-[3-(5-fluoro-2-pyridinyl)-1H-pyrazol-1-yl]ethyl]-2-(2H-1,2,3-triazol-2-yl)-benzamide as a novel class of dual orexin receptor antagonist” (Bioorg Med Chem, 2015).

How the values were obtained:
[1] = target: T1, Orexin receptor type 2 (Homo sapiens) (UniProt O43614); experiment: Antagonist activity against human OX2 receptor expressed in CHO cells assessed as reduction in [Ala6,12]orexin-A-induced intracellular Ca2+ mobilization incubated for 30 mins by Fluo-4 AM dye based fluorescence assay; format: functional, cell-based
T1 sequence (whole entry): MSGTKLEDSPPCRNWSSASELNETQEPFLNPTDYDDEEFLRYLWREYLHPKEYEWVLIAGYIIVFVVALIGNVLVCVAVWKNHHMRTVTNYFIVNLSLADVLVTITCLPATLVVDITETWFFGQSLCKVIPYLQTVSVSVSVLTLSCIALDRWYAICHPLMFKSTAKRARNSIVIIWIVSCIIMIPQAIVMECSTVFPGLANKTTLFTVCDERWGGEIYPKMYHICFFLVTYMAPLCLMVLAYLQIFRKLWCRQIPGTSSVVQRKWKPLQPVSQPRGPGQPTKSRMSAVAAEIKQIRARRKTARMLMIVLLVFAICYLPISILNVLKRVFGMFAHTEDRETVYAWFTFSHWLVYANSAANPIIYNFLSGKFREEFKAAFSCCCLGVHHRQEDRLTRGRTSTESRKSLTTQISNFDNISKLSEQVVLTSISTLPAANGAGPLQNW
How it was run: (§1)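 Cells seeded 2.4 × 10⁴/well, cultured 18 h. Loaded with Fluo-4 AM (0.5 µM final) in HBSS, 20 mM HEPES, 0.1% BSA, 2.5 mM probenecid, 0.2 mg/mL amaranth, pH 7.4, 37 °C 1 h. Washed, then antagonist for 30 min at room temperature. Peak minus basal fluorescence normalized to the [Ala6,12]orexin-A maximum. Kb = IC50/(1+[L]/EC50). At least three independent runs in duplicate.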

[2] = target: T2, Orexin/Hypocretin receptor type 1 (Homo sapiens) (UniProt O43613); experiment: Antagonist activity against human OX1 receptor expressed in CHO cells assessed as reduction in [Ala6,12]orexin-A-induced intracellular Ca2+ mobilization incubated for 30 mins by Fluo-4 AM dye based fluorescence assay; format: functional, cell-based; how it was run: as §1
T2 sequence (whole entry): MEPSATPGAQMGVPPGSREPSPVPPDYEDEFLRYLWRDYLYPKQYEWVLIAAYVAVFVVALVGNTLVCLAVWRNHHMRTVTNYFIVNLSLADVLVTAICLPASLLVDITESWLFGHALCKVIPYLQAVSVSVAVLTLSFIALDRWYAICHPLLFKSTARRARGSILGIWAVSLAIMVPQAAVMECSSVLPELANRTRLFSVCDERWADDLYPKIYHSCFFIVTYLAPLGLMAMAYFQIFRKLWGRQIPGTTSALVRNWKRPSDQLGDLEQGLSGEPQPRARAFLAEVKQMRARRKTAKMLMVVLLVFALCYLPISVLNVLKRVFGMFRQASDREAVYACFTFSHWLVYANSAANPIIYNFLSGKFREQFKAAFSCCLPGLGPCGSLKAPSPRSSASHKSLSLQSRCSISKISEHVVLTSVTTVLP

[3] = Half life in human; format: ADME, organism-based; details: in vivo
[4] = Drug metabolism in dog liver microsomes at 5 uM after 15 mins; format: ADME, Canis lupus familiaris; details: read-out: Drug metabolism
How it was run: (§2)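 Liver microsomes at 1 mg protein/mL with 5 µM compound, incubated 15 min. Value reported as percentage of compound metabolized.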

[5] = Drug metabolism in human liver microsomes at 5 uM after 15 mins; format: ADME; details: read-out: Drug metabolism; how it was run: as §2
[6] = Tmax in Sprague-Dawley rat at 30 mg/kg, po; format: ADME, organism-based; parameters: dose 30 mg/kg, route oral; details: in vivo
[7] = Tmax in dog at 3 mg/kg, po; format: ADME, organism-based, Canis lupus familiaris; parameters: dose 3 mg/kg, route oral; details: in vivo
How it was run: (§3)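 Fasted male rats dosed orally at 10 mg/kg, and male dogs at 3 mg/kg (n = 3). Tmax read from the oral profile. F calculated against the iv arm (rat 2 mg/kg, dog 0.5 mg/kg).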

[8] = Drug metabolism in rat liver microsomes at 5 uM after 15 mins; format: ADME; details: read-out: Drug metabolism; how it was run: as §2
[9] = Clearance in Sprague-Dawley rat at 2 mg/kg, iv; format: ADME, organism-based; parameters: dose 2 mg/kg, route intravenous; details: in vivo
How it was run: (§4)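 Fasted male Sprague–Dawley rats (n = 3) given 2 mg/kg iv. Vd and CL taken from the iv profile. T1/2 calculated as ln2·Vd/CL.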

[10] = Volume of distribution in Sprague-Dawley rat at 2 mg/kg, iv; format: ADME, organism-based; parameters: dose 2 mg/kg, route intravenous; details: in vivo; how it was run: as §4
[11] = Ratio of drug level in CSF to plasma in Sprague-Dawley rat at 30 mg/kg, ip; format: ADME, organism-based; parameters: dose 30 mg/kg, route intraperitoneal
How it was run: (§5)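 Male rats dosed ip at 30 mg/kg. Drug concentrations measured in brain, CSF and plasma, and reported as brain/plasma and CSF/plasma ratios.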

[12] = Oral bioavailability in Sprague-Dawley rat at 30 mg/kg; format: ADME, organism-based; details: in vivo
[13] = Volume of distribution in dog at 0.5 mg/kg, iv; format: ADME, organism-based, Canis lupus familiaris; parameters: dose 0.5 mg/kg, route intravenous; details: in vivo
How it was run: (§6)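 Male dogs given 0.5 mg/kg iv (n = 3). Vd and CL derived from the iv profile. T1/2 = ln2·Vd/CL.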

[14] = Clearance in dog at 0.5 mg/kg, iv; format: ADME, organism-based, Canis lupus familiaris; parameters: dose 0.5 mg/kg, route intravenous; details: in vivo; how it was run: as §6
[15] = Half life in Sprague-Dawley rat at 2 mg/kg, iv; format: ADME, organism-based; parameters: dose 2 mg/kg, route intravenous; details: in vivo; how it was run: as §4
[16] = Half life in dog at 0.5 mg/kg, iv; format: ADME, organism-based, Canis lupus familiaris; parameters: dose 0.5 mg/kg, route intravenous; details: in vivo; how it was run: as §6
[17] = Ratio of drug level in brain to plasma in Sprague-Dawley rat at 30 mg/kg, ip; format: ADME, organism-based; parameters: dose 30 mg/kg, route intraperitoneal; details: read-out: BPR; how it was run: as §5
[18] = Oral bioavailability in dog at 3 mg/kg; format: ADME, organism-based, Canis lupus familiaris; details: in vivo; how it was run: as §3
[19] = tested on: Rattus norvegicus; experiment: Toxicity in Wistar rat assessed as effect on rotarod performance at 10 mg/kg, ip administered 30 mins prior to the test by rotarod test; format: organism-based; parameters: dose 10 mg/kg, route intraperitoneal; details: in vivo, 0.5 h

Row | SMILES | Kb [1] [nM] | Kb [2] [nM] | other results
1 | CCN(CCn1ccc(-c2cc(C(F)(F)F)ccn2)n1)C(=O)c1cc(C)ccc1-n1nccn1 | 66.4 | 28 | –
2 | Cc1ccc(-n2nccn2)c(C(=O)N2CCN(c3nc4cc(Cl)ccc4o3)CC[C@H]2C)c1 [SUVOREXANT] | – | – | half-life [3]: 540 min
3 | Cc1ccc(-n2nccn2)c(C(=O)N(C)CCn2ccc(-c3ccc(F)cn3)n2)c1 | 8.58 | 2.27 | –
4 | CCN(CCc1noc(-c2ccc(F)cn2)n1)C(=O)c1cc(C)ccc1-n1nccn1 | 23 | 8.09 | –
5 | CCN(CCn1ccc(-c2ccc(F)cn2)n1)C(=O)c1cc(C)ccc1-c1ncccn1 | 4.01 | 2.52 | metabolised at 0.25 h, 5 µM [4]: 10.1%; metabolised at 0.25 h, 5 µM [5]: 19.7%; Tmax [6]: 40 min; Tmax [7]: 30 min; metabolised at 0.25 h, 5 µM [8]: 97.3%; clearance [9]: 65.2 mL/min/kg; Vd [10]: 1.79 L/kg; Kp [11]: 0.03; bioavailability [12]: 4.62%; Vd [13]: 1.29 L/kg; clearance [14]: 13.1 mL/min/kg; half-life [15]: 19.1 min; half-life [16]: 67.8 min; Kp [17]: 0.13; bioavailability [18]: 100%
6 | CCN(CCn1ccc(-c2ccc(F)cn2)n1)C(=O)c1cc(OC)ccc1-n1nccn1 | 638 | 119 | –
7 | CCN(CCc1cc(-c2ccc(F)cn2)on1)C(=O)c1cc(C)ccc1-n1nccn1 | 19.8 | 15.2 | –
8 | Cc1ccc(-c2nc3ccc(C)cn3c2CC(=O)N(C)C)cc1 [ZOLPIDEM] | – | – | Activity [19]: Toxic
9 | Cc1nc(C(=O)N2CCCC[C@H]2CNC(=O)c2cccc3occc23)c(-c2ccc(F)cc2)s1 [SB-649868] | – | – | half-life [3]: 204 min
10 | CCN(CCn1ccc(-c2cccc(C(F)(F)F)n2)n1)C(=O)c1cc(C)ccc1-n1nccn1 | 3.92 | 3.19 | –
11 | CCN(CCn1ccc(-c2ccc(F)cn2)n1)C(=O)c1cc(Cl)ccc1-n1nccn1 | 2.82 | 1.48 | metabolised at 0.25 h, 5 µM [5]: 46.9%
12 | CCN(CCn1ccc(-c2ccc(F)cn2)n1)C(=O)c1cc(F)ccc1-n1nccn1 | 11.4 | 6.67 | metabolised at 0.25 h, 5 µM [5]: 35.3%
13 | CCN(CCc1cc(-c2ccc(F)cn2)no1)C(=O)c1cc(C)ccc1-n1nccn1 | 32.2 | 45.5 | –
14 | CCN(CCn1ccc(-c2cccc(C)n2)n1)C(=O)c1cc(C)ccc1-n1nccn1 | 1.96 | 0.41 | –
15 | CCN(CCn1cc(-c2ccc(F)cn2)cn1)C(=O)c1cc(C)ccc1-n1nccn1 | 7.22 | 3.81 | –
16 | Cc1ccc(-n2nccn2)c(C(=O)N(CCn2ccc(-c3ccc(F)cn3)n2)C(C)C)c1 | 37.9 | 38.5 | –
17 | Cc1ccc(-n2nccn2)c(C(=O)NCCn2ccc(-c3ccc(F)cn3)n2)c1 | 376 | 152 | –
18 | CCN(CCn1ccc(-c2ccc(C(F)(F)F)cn2)n1)C(=O)c1cc(C)ccc1-n1nccn1 | 902 | 48.6 | –
19 | CCN(CCn1ccc(-c2ccc(F)cc2)n1)C(=O)c1cc(C)ccc1-n1nccn1 | 1.25 | 0.32 | –
20 | CCN(CCn1ccc(-c2ccc(F)cn2)n1)C(=O)c1cc(C)ccc1-n1nccn1 | 0.89 | 0.43 | metabolised at 0.25 h, 5 µM [5]: 35%
